Rpn11 block = blocks the human proteasome subunit Rpn11; actives 0.59% (n = 360,000); calls only at 20 µM; O00487; human 26S proteasome, Ub4-pepOG fluorescence polarization; 20S core pre-blocked with epoxomicin;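 active = inhibition at 20 µM, scaled to each plate's controls, above about 33%, limit read from the data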
TPT1 inh = inhibitors of Candida albicans tRNA 2'-phosphotransferase TPT1; inhibition, % at 5 µM; recombinant caTPT1, FP RNA substrate dephosphorylation; actives 0.81% (n = 300,000);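 active = inhibition above the mean of all tested compounds plus 3 SD, set per screening campaign, cut at about 24% in these data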;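 note: plate controls were DMSO alone for no effect and ferristatin control at 100 nM for full effect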
CRFR2-BP ag = agonists of human CRF-binding protein/CRF-R2 receptor complex; HEK293 CRF-R2/CRF-BP, calcium dye fluorescence (FLIPR); percent of saturating CRF peptide response; activation, % at 13.2 µM; actives 0.46% (n = 350,000); AID 588473;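 active = activation of at least 50%, plus an integration ratio under a set limit after plate pattern correction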;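 note: plate controls were neutral control wells without compound for no effect and CRF at EC100 for full effect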
CRFBP-R2 block = CRF-BP/CRF-R2 complex antagonism; inhibition, % at 11.8 µM; HEK293 CRF-R2/CRF-BP, CRF-induced calcium fluorescence; actives 0.59% (n = 350,000);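 active = inhibition of the ligand-induced calcium signal above about 50% at the single tested concentration, limit read from the data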
HNF4A DNA FP = change in binding of human HNF4 alpha to DNA; HNF4a-FITC DNA binding, fluorescence polarization, 1 h; actives 0.3% (n = 360,000); activity change, % at 10 µM; AID 1224865; in the data active = activity change above about 30%, passing the limit was not always enough
Target sequence (P41235 whole entry, looked up): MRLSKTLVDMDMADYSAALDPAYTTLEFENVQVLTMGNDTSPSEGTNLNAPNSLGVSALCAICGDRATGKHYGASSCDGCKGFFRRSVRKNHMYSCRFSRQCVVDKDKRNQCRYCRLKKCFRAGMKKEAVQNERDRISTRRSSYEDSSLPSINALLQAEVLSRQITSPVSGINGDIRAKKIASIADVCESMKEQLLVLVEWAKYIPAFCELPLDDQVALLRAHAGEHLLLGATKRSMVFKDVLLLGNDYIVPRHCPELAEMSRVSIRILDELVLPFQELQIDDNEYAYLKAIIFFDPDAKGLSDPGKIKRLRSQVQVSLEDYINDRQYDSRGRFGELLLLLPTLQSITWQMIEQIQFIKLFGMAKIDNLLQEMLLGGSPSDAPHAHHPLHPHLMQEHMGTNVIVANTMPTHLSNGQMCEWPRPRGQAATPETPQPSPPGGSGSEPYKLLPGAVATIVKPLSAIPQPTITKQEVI
CSN inh = blocks human CSN-mediated cullin deneddylation; inhibition, % at 12.5 µM; actives 0.38% (n = 360,000); Q92905; Purified CSN, SCF-Nedd8-OG deneddylation, fluorescence polarization;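 active = pattern-corrected inhibition above about 35%, with an unprinted fluorescence ratio check between 0.5 and 1.5, limit read from the data, passing the limit was not always enough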;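 note: 0% = enzyme with substrate and 100% = substrate without enzyme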
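Assay system: purified human Csn5 enzyme expressed in HEK293T cells; Input: 0.24 nM Csn5 enzyme, final concentration; Reagent: 10 nM SCFSkp2-Nedd8OG; Compound dosing: 12.5 µM single point; Times: reaction 90 min, room temperature; Technique: fluorescence polarization readout.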
caTPT1 confirm = TPT1 (C. albicans) inhibition, confirmation. shares compounds with TPT1 inh. recombinant caTPT1, fluorescence polarization, RNase T1 coupled. inhibition, % at 5 µM. actives 74% (n = 2,400). AID 2149;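 active = inhibition above the primary screen limit, the mean inhibition of all tested compounds plus 3 SD, cut at about 25% in these data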
RNase T1 counter = counter-screen for TPT1 inhibitors: inhibitors of Aspergillus oryzae RNase T1. inhibition, % at 5 µM. RNase T1 cleavage, fluorescence polarization, 1536-well. shares compounds with TPT1 inh. actives 83% (n = 2,400);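 active = inhibition above the solvent-only control well mean plus 3 SD, limit set per screening run, cut at about 23% in these data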;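 note: plate controls were DMSO wells with enzyme for no effect and wells without RNase T1 for full effect; inhibitors block cleavage so intact labeled substrate keeps polarization high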
Active calls of the source: *; i = inactive; · = not tested or not shown. Shown are actives, neighbours in structure and some others; about 2.3% of the full set was active somewhere.

SMILES | Rpn11 block | TPT1 inh | CRFR2-BP ag | CRFBP-R2 block | HNF4A DNA FP | CSN inh | caTPT1 confirm | RNase T1 counter
Cn1cccc1/C=C1\SC(=S)N(NC(=O)c2ccccc2)C1=O | · | 88.5* | 3.5 | -3.1 | 86.5* | 33.9 | 91.2* | 111.4*
O=C(Nc1ccc(Cc2ccncc2)cc1)c1cc(F)c(F)cc1Cl | i | -2.3 | 0.7 | 7.4 | -1.6 | -1.1 | · | ·
N=C1/C(=C\c2coc3ccc(O)cc3c2=O)C(=O)N=C2SC=CN12 | · | 65.5* | 151.7* | -87.9 | 30.1 | 68.7 | 66.9* | 76.3*
CCN1CC2=C(OC(N)=C(C#N)C2c2cccs2)/C(=C/c2cccs2)C1 (stereo unspecified) | i | 34.0* | 5.4 | -5.7 | 9.9 | 18.2 | 24.9* | 36.0*
COc1ccc(CCNc2nc(-c3ccc(F)cc3)c(CC(=O)O)s2)cc1OC | i | 98.1* | 1.9 | 11.2 | 4.2 | 31.8 | 14.8 | 23.4*
C[C@@H]1CN([C@H](C)CO)C(=O)c2cc(C#Cc3ccccc3F)cnc2O[C@@H]1CN(C)S(=O)(=O)c1ccccc1F | i | · | 0.1 | -15.8 | -0.8 | -1.4 | · | ·
O=C(N/N=C/c1c(O)ccc2ccccc12)c1ccc(CO)nc1 | · | 82.5* | 29.6 | -36.3 | 42.3* | 28.8 | 90.8* | 93.3*
CCC(C(=O)OCC(=O)Nc1ccc(C)c(S(=O)(=O)N2CCOCC2)c1)c1ccccc1 (stereo unspecified) | i | 6.7 | 4.1 | 4.4 | -1.7 | -1.2 | · | ·
COc1ccc(/C=c2\s/c(=C/C(=O)c3ccc(C)cc3)[nH]c2=O)cc1OC | · | 103.0* | 182.4* | -227.2 | 66.7* | 31.8 | 117.4* | 114.8*
CCN(CC)c1ccc(N=Nc2ncn[nH]2)cc1 | i | 24.6* | -3.1 | 9.3 | 23.4 | 6.9 | 24.3* | 35.4*
N#C/C(=C\C=C\c1ccccc1)c1nc(-c2ccc3c(c2)OCO3)cs1 | i | 37.4* | 64.9* | -74.0 | -18.8 | 3.5 | 35.6* | 46.6*
COc1ccc(CCN2Cc3c(cccc3[N+](=O)[O-])C2=O)cc1OC | i | 29.6* | -0.2 | 20.9 | -2.4 | 3.5 | 6.6 | 8.4
CCSc1nnc(NC(=O)C(C)(C(F)(F)F)C(F)(F)F)s1 | i | 0.3 | 19.9 | 48.6 | 5.5 | -1.1 | · | ·
CN(C)CCNC(=O)/C(=C/c1ccc(-c2ccc(Cl)cc2)o1)NC(=O)c1ccccc1 | i | 41.5* | 1.0 | 0.0 | -1.8 | -9.8 | 8.2 | 12.2
O=[N+]([O-])c1cccc(C=NNc2ccccc2)c1 | i | · | -1.4 | -16.8 | -3.5 | -0.9 | · | ·
Cn1c(=O)oc2cc(S(=O)(=O)N3CCN(c4cccc(Cl)c4)CC3)ccc21 | · | 81.2* | 10.0 | -18.7 | 16.4 | 15.9 | 24.1* | 33.1*
CC/C(=N\Nc1ccc([N+](=O)[O-])cc1)c1ccccc1 | · | 39.3* | 0.1 | -18.6 | 21.0 | 12.6 | 47.4* | 59.9*
COc1cc(/C=C2\C(=O)ON=C2c2ccccc2)cc(Cl)c1O | i | 35.4* | 14.8 | -18.3 | -2.2 | 2.1 | 122.7* | 128.0*
C=CCc1cc(/C=C2/NC(=O)NC2=O)cc(OCC)c1O | i | 0.7 | -1.9 | -6.9 | -2.3 | -1.6 | · | ·
COC(=O)CN1C(=S)N(c2ccc(OC)cc2)C(=O)/C1=C/c1ccc(OC)cc1 | i | -0.8 | 0.9 | -10.0 | 4.7 | 5.0 | · | ·
N=c1oc2cc(O)ccc2cc1C(=O)Nc1ccccn1 | · | 29.0* | · | · | · | · | -19.0 | -5.9
CC(C(=O)N1CCN(C2c3ccccc3-c3ccccc32)CC1)N1C(=O)c2ccccc2C1=O (stereo unspecified) | i | -4.2 | -0.3 | -0.1 | 0.6 | 0.6 | · | ·
Cc1cc(NC2C3CC4CC(C3)CC2C4)n2ncnc2n1 (stereo unspecified) | i | 101.0* | -4.3 | -11.4 | 0.0 | 5.5 | 1.0 | 2.4
OC(CNCc1ccc(-c2ccccc2)cc1)c1ccccc1 (stereo unspecified) | i | 1.4 | 2.9 | -42.4 | 2.3 | -0.1 | · | ·

Assay outcomes (PubChem)
